How the values were obtained:
Type in all cases: functional
HCT-15 [1] = assay: Cytotoxicity against human HCT15 cells assessed as cell growth at 10^-5 M after 48 hrs by SRB assay; details: HCT-15, 48 h, read-out: Activity
Summary of the method: (§1)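 NCI-60 five-dose screen. Cells were grown in RPMI 1640 with 5% FBS and seeded at 5000–40,000 cells/well according to doubling time. They were pre-incubated 24 h at 37 °C in 5% CO₂, and time-zero (Tz) plates were TCA-fixed at drug addition. Five 10-fold dilutions of DMSO stock were applied for 48 h. Read-out was SRB staining, 515 nm absorbance, with percent growth calculated versus Tz and untreated control.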

SF-295 [2] = assay: Cytotoxicity against human SF295 cells assessed as cell growth at 10^-5 M after 48 hrs by SRB assay; details: SF-295, 48 h, read-out: Activity
SK-MEL-2 = assay: Cytotoxicity against human SK-MEL-2 cells assessed as cell growth at 10^-5 M after 48 hrs by SRB assay; details: SK-MEL-2, 48 h, read-out: Activity
SK-OV-3 = assay: Cytotoxicity against human SKOV3 cells assessed as cell growth at 10^-5 M after 48 hrs by SRB assay; details: SK-OV-3, 48 h, read-out: Activity
A498 = assay: Cytotoxicity against human A498 cells assessed as cell growth at 10^-5 M after 48 hrs by SRB assay; details: A498, 48 h, read-out: Activity
Summary of the method: (§2)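 NCI-60 screen: lines kept in RPMI 1640 with 5% FBS, seeded at 5000–40,000 cells/well by doubling time, preincubated 24 h at 37 °C in 5% CO2. Time-zero plates TCA-fixed at drug addition. DMSO stocks diluted in medium, 48 h exposure. Fixation in cold TCA (final 10% adherent, 16% suspension), 0.4% SRB stain, solubilised in 10 mM Tris base, A515. Percent growth computed against control and time-zero.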

SF-268 = assay: Growth inhibition of human SF268 cells after 48 hrs by SRB assay; details: SF-268, 48 h
Summary of the method: (§3)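 Adherent NCI-60 lines grown in RPMI 1640 with 5% FBS, seeded at 5000–40,000 cells/well, and preincubated 24 h at 37 °C, 5% CO2. Compound, stocked in DMSO, given either once at 10^-5 M or at five 10-fold dilutions for 48 h. Cells fixed with cold TCA (final 10%), stained with 0.4% SRB, and read at 515 nm. GI50 taken as 50% reduction in net protein increase versus time-zero and control plates.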

SK-MEL-28 [3] = assay: Growth inhibition of human SK-MEL-28 cells after 48 hrs by SRB assay; details: SK-MEL-28, 48 h; for CC50: read-out: LC50 (the source's name); summary of the method: as §3
MDA-MB-468 = assay: Cytotoxicity against human MDA-MB-468 cells assessed as cell growth at 10^-5 M after 48 hrs by SRB assay; details: MDA-MB-468, 48 h, read-out: Activity
SR = assay: Cytotoxicity against human SR cells assessed as cell growth at 10^-7 M after 48 hrs by SRB assay; details: read-out: Activity
HOP-92 = assay: Cytotoxicity against human HOP92 cells assessed as cell growth at 10^-7 M after 48 hrs by SRB assay; details: HOP-92, 48 h, read-out: Activity; summary of the method: as §1
NCI-H522 [4] = assay: Cytotoxicity against human NCI-H522 cells assessed as cell growth at 10^-7 M after 48 hrs by SRB assay; details: NCI-H522, 48 h, read-out: Activity
NCI-H522 [5] = assay: Cytotoxicity against human NCI-H522 cells assessed as cell growth at 10^-4 M after 48 hrs by SRB assay; details: NCI-H522, 48 h, read-out: Activity
COLO = assay: Cytotoxicity against human COLO […] cells assessed as cell growth at 10^-4 M after 48 hrs by SRB assay; details: read-out: Activity; summary of the method: as §2
HCC 2998 [6] = assay: Cytotoxicity against human HCC2998 cells assessed as cell growth at 10^-4 M after 48 hrs by SRB assay; details: HCC 2998, 48 h, read-out: Activity; summary of the method: as §2
SF-295 [7] = assay: Cytotoxicity against human SF295 cells assessed as cell growth at 10^-4 M after 48 hrs by SRB assay; details: SF-295, 48 h, read-out: Activity
Malme-3M = assay: Cytotoxicity against human MALME-3M cells assessed as cell growth at 10^-4 M after 48 hrs by SRB assay; details: read-out: Activity
SK-MEL-28 [8] = assay: Cytotoxicity against human SK-MEL-28 cells assessed as cell growth at 10^-4 M after 48 hrs by SRB assay; details: SK-MEL-28, 48 h, read-out: Activity
UACC-257 [9] = assay: Cytotoxicity against human UACC257 cells assessed as cell growth at 10^-4 M after 48 hrs by SRB assay; details: UACC-257, 48 h, read-out: Activity
IGROV-1 [10] = assay: Cytotoxicity against human IGROV1 cells assessed as cell growth at 10^-4 M after 48 hrs by SRB assay; details: IGROV-1, 48 h, read-out: Activity; summary of the method: as §1
PC-3 = assay: Cytotoxicity against human PC3 cells assessed as cell growth at 10^-4 M after 48 hrs by SRB assay; details: PC-3, 48 h, read-out: Activity
MCF7 = assay: Cytotoxicity against human MCF7 cells assessed as cell growth at 10^-4 M after 48 hrs by SRB assay; details: MCF7, 48 h, read-out: Activity
BT-549 = assay: Cytotoxicity against human BT549 cells assessed as cell growth at 10^-7 M after 48 hrs by SRB assay; details: BT-549, 48 h, read-out: Activity; summary of the method: as §2
HCC 2998 [11] = assay: Cytotoxicity against human HCC2998 cells assessed as cell growth at 10^-8 M after 48 hrs by SRB assay; details: HCC 2998, 48 h, read-out: Activity; summary of the method: as §1
HT-29 [12] = assay: Cytotoxicity against human HT-29 cells assessed as cell growth at 10^-8 M after 48 hrs by SRB assay; details: HT-29, 48 h, read-out: Activity; summary of the method: as §1
SF-295 [13] = assay: Cytotoxicity against human SF295 cells assessed as cell growth at 10^-8 M after 48 hrs by SRB assay; details: SF-295, 48 h, read-out: Activity
IGROV-1 [14] = assay: Cytotoxicity against human IGROV1 cells assessed as cell growth at 10^-8 M after 48 hrs by SRB assay; details: IGROV-1, 48 h, read-out: Activity
ACHN = assay: Cytotoxicity against human ACHN cells assessed as cell growth at 10^-8 M after 48 hrs by SRB assay; details: read-out: Activity; summary of the method: as §2
HCT-15 [15] = assay: Cytotoxicity against human HCT15 cells assessed as cell growth at 10^-6 M after 48 hrs by SRB assay; details: HCT-15, 48 h, read-out: Activity; summary of the method: as §1
UACC-257 [16] = assay: Cytotoxicity against human UACC257 cells assessed as cell growth at 10^-6 M after 48 hrs by SRB assay; details: UACC-257, 48 h, read-out: Activity
786-0 = assay: Cytotoxicity against human 786-0 cells assessed as cell growth at 10^-6 M after 48 hrs by SRB assay; details: 786-0, 48 h, read-out: Activity; summary of the method: as §2
HT-29 [17] = assay: Growth inhibition of human HT-29 cells after 48 hrs by SRB assay; details: HT-29, 48 h; summary of the method: as §3
SF-539 = assay: Growth inhibition of human SF539 cells after 48 hrs by SRB assay; details: SF-539, 48 h; summary of the method: as §3

Structure (SMILES) | growth at 10 µM (HCT-15 [1]) | growth at 10 µM (SF-295 [2]) | growth at 10 µM (SK-MEL-2) | growth at 10 µM (SK-OV-3) | growth at 10 µM (A498) | GI50 (SF-268) | LC50 (SF-268) | TGI (SF-268) | GI50 (SK-MEL-28 [3]) | TGI (SK-MEL-28 [3]) | CC50 (SK-MEL-28 [3]) | growth at 10 µM (MDA-MB-468) | growth at 0.1 µM (SR) | growth at 0.1 µM (HOP-92) | growth at 0.1 µM (NCI-H522 [4]) | growth at 100 µM (NCI-H522 [5]) | growth at 100 µM (COLO) | growth at 100 µM (HCC 2998 [6]) | growth at 100 µM (SF-295 [7]) | growth at 100 µM (Malme-3M) | further results
COc1ccc(-c2nn3cc(-c4cccc(N)c4)nc3s2)cc1 | 36% | 24% | 39% | 2% | -17% | 4.13 µM | > 100 µM | 27.2 µM | 3.76 µM | 26 µM | > 100 µM | -2% | 102% | 53% | 83% | -76% | -56% | 6% | -27% | -66% | growth at 100 µM (SK-MEL-28 [8]): -39%; growth at 100 µM (UACC-257 [9]): 7%; growth at 100 µM (IGROV-1 [10]): -18%; growth at 100 µM (PC-3): -22%; growth at 100 µM (MCF7): -47%; growth at 0.1 µM (BT-549): 98%; growth at 0.01 µM (HCC 2998 [11]): 98%; growth at 0.01 µM (HT-29 [12]): 100%; growth at 0.01 µM (SF-295 [13]): 95%; growth at 0.01 µM (IGROV-1 [14]): 102%; growth at 0.01 µM (ACHN): 106%; growth at 1 µM (HCT-15 [15]): 86%; growth at 1 µM (UACC-257 [16]): 107%; growth at 1 µM (786-0): 104%; GI50 (HT-29 [17]): 4.27 µM; LC50 (concentration killing 50% of cells) (HT-29 [17]): > 100 µM; TGI (HT-29 [17]): 23.2 µM; GI50 (SF-539): 2.51 µM; LC50 (SF-539): 48 µM; TGI (SF-539): 7.83 µM
COc1ccc(-c2nn3cc(-c4ccc(O)cc4O)nc3s2)cc1 | 32% | 3% | 9% | -67% | -50% | 2.42 µM | > 100 µM | 41.1 µM | 2.14 µM | 12.4 µM | > 100 µM | 9% | 85% | 64% | 84% | -23% | -27% | -3% | -13% | -28% | growth at 100 µM (SK-MEL-28 [8]): -26%; growth at 100 µM (UACC-257 [9]): -5%; growth at 100 µM (IGROV-1 [10]): -7%; growth at 100 µM (PC-3): 1%; growth at 100 µM (MCF7): -7%; growth at 0.1 µM (BT-549): 94%; growth at 0.01 µM (HCC 2998 [11]): 98%; growth at 0.01 µM (HT-29 [12]): 98%; growth at 0.01 µM (SF-295 [13]): 95%; growth at 0.01 µM (IGROV-1 [14]): 96%; growth at 0.01 µM (ACHN): 103%; growth at 1 µM (HCT-15 [15]): 93%; growth at 1 µM (UACC-257 [16]): 83%; growth at 1 µM (786-0): 90%; GI50 (HT-29 [17]): 2.95 µM; LC50 (concentration killing 50% of cells) (HT-29 [17]): > 100 µM; TGI (HT-29 [17]): 20.2 µM; GI50 (SF-539): 1.83 µM; TGI (SF-539): 3.47 µM
